According to ChEMBL document CHEMBL2046345, “Synthesis of Leubethanol derivatives and evaluation against Mycobacterium tuberculosis” (Bioorg Med Chem, 2012):
Converted amounts (≈) assume the structure as drawn.

Experiments:
[1] = test system: Mycobacterium tuberculosis; assay: Antimycobacterial activity against Mycobacterium tuberculosis H37Rv ATCC 27294 by MABA method; assay type: functional
Method in brief: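 M. tuberculosis H37Rv (ATCC 27294), susceptible to all five first-line drugs, in modified Microplate Alamar Blue Assay. Two-fold serial dilutions were made in Middlebrook 7H9-OADC, 100–0.78 µg/mL, with 1:50 bacterial suspension (~6×10⁶ CFU/mL, McFarland 1). Incubation 37 °C, 5% CO₂, 5–7 days, then Alamar Blue plus 10% Tween-80, 24 h. MIC = first blue well, confirmed microscopically. Ethambutol was the reference; triplicate independent experiments.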

[2] = Cytotoxicity against african green monkey Vero cells after 48 hrs by MTT assay; assay type: cell-based; conditions: chlorocebus sabaeus
Method in brief: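 Vero cells grown in RPMI-1640 with 10% FBS, penicillin and streptomycin, 37 °C, 5% CO₂. Exposed to compound 500–0.5 µg/mL for 48 h, then MTT (4 mg/mL in PBS) for 3 h. Formazan dissolved in DMSO, absorbance read at 575 nm. CC50 = concentration inhibiting 50% viability by linear regression; rounded mean of three experiments.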

[3] = Selectivity index, ratio of CC50 for african green monkey Vero cells to MIC for Mycobacterium tuberculosis H37Rv ATCC 27294; assay type: functional
Method in brief: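 SI calculated as CC50 (Vero, MTT, 48 h) divided by MIC against H37Rv (MABA).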

Structure (SMILES)	MIC [1] [µM]	CC50 at 48 h [2] [µM]	Selectivity Index [3]
Cc1cc(O)c2c(c1)[C@H]([C@@H](C)CCC(N=[N+]=[N-])C(C)(C)O)CC[C@H]2C (stereo partly specified)	90 (≈ 31.1 µg/mL)	127	1.4
CC(C)=CCC[C@H](C)[C@@H]1CC[C@@H](C)c2c(OCc3ccc([N+](=O)[O-])cc3)cc(C)cc21	> 200	–	–
C/C(C=O)=C\CC[C@H](C)[C@@H]1CC[C@@H](C)c2c(O)cc(C)cc21	25.8 (≈ 7.75 µg/mL)	116	4.5
CC[C@@H](CO)NCCN[C@@H](CC)CO [ETHAMBUTOL]	7.5 (≈ 1.53 µg/mL)	> 500	>67
Cc1cc(O)c2c(c1)[C@H]([C@@H](C)CCC(O)C(C)(C)N=[N+]=[N-])CC[C@H]2C (stereo partly specified)	181 (≈ 62.5 µg/mL)	231	1.3
CC(C)=CCC[C@H](C)[C@@H]1CC[C@@H](C)c2c(OC(=O)c3ccc([N+](=O)[O-])cc3)cc(C)cc21	> 200	–	–
CC(C)=CCC[C@H](C)[C@@H]1CC[C@@H](C)c2c(OCCCCOc3cc(C)cc4c3[C@H](C)CC[C@H]4[C@@H](C)CCC=C(C)C)cc(C)cc21	200 (≈ 125 µg/mL)	–	–
CC(C)=CCC[C@H](C)[C@@H]1CC[C@@H](C)c2c(OCc3cc([N+](=O)[O-])cc([N+](=O)[O-])c3)cc(C)cc21	> 200	–	–
CC(C)=CCC[C@H](C)[C@@H]1CC[C@@H](C)c2c(O)cc(C)cc21 [LEUBETHANOL]	25.1 (≈ 7.19 µg/mL)	123	4.9
CCCCOc1cc(C)cc2c1[C@H](C)CC[C@H]2[C@@H](C)CCC=C(C)C	> 200	–	–
Cc1cc(O)c2c(c1)[C@H]([C@@H](C)CCC(O)C(C)(C)N)CC[C@H]2C (stereo partly specified)	98 (≈ 31.3 µg/mL)	141	1.4
CC(C)=CCC[C@H](C)[C@@H]1CC[C@@H](C)c2c(OC(=O)c3ccco3)cc(C)cc21	> 200	–	–
Cc1cc(O)c2c(c1)[C@H]([C@@H](C)CCC1OC1(C)C)CC[C@H]2C (mixture of isomers)	103	661	6.4
COc1cc(C)cc2c1[C@H](C)CC[C@H]2[C@@H](C)CCC=C(C)C [LEUBETHANOL METHYL ETHER]	> 200	–	–
CCCCCC(=O)Oc1cc(C)cc2c1[C@H](C)CC[C@H]2[C@@H](C)CCC=C(C)C [LEUBETHANYL HEXANOATE]	> 200	–	–
CC(=O)Oc1cc(C)cc2c1[C@H](C)CC[C@H]2[C@@H](C)CCC=C(C)C [LEUBETHANYL ACETATE]	48.7	> 1100	>22.6
CC(C)=CCC[C@H](C)[C@@H]1CC[C@@H](C)c2c(OC(=O)c3ccccc3)cc(C)cc21 [LEUBETHANYL BENZOATE]	> 200	–	–
CC(C)=CCC[C@H](C)[C@@H]1CC[C@@H](C)c2c(OCCCCCCBr)cc(C)cc21	> 200	–	–
CC(C)=CCC[C@H](C)[C@@H]1CC[C@@H](C)c2c(O)cc(C)c(Cc3cc([N+](=O)[O-])cc([N+](=O)[O-])c3)c21	17.2 (≈ 8.03 µg/mL)	> 770	>45
CC(C)=CCC[C@H](C)[C@@H]1CC[C@@H](C)c2c(OCc3ccc(Cl)cc3)cc(C)cc21	> 200	–	–
Cc1cc(O)c2c(c1)[C@H]([C@@H](C)CCCC(C)(C)O)CC[C@H]2C	200 (≈ 60.9 µg/mL)	–	–
C/C(=C\CC[C@H](C)[C@@H]1CC[C@@H](C)c2c(O)cc(C)cc21)CO	25.8 (≈ 7.8 µg/mL)	132	5.1
CCCCCCOc1cc(C)cc2c1[C@H](C)CC[C@H]2[C@@H](C)CCC=C(C)C	> 200	–	–
CC(C)=CCC[C@H](C)[C@@H]1CC[C@@H](C)c2c(OCCCCBr)cc(C)cc21	> 200	–	–
Cc1cc(O)c2c(c1)[C@H]([C@@H](C)CCCC(C)C)CC[C@H]2C	30.3 (≈ 8.74 µg/mL)	192	6.3
CC(C)=CCC[C@H](C)[C@@H]1CC[C@@H](C)c2c(OCCCCCCOc3cc(C)cc4c3[C@H](C)CC[C@H]4[C@@H](C)CCC=C(C)C)cc(C)cc21	190 (≈ 124 µg/mL)	–	–
Cc1cc(O)c2c(c1)[C@H]([C@@H](C)CCC(N)C(C)(C)O)CC[C@H]2C (stereo partly specified)	98 (≈ 31.3 µg/mL)	158	1.6
